One block for each compound: values may come before it.
Legend:
CCRF-CEM [1] = experiment: Toxicity was measured by MTT assay after 72 hours at 100 uM; assay type: functional, Homo sapiens
Outline: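 Infected CEM cells exposed to compounds (in DMSO) at 100 μM; viability after 72 h by MTT. MTT (7.5 mg/mL in phosphate buffer) added per well, 4 h at 37 °C under CO2. Formazan dissolved in 10% SDS, 10 mM HCl, absorbance at 570 nm. Average of three experiments.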

[2] = tested on: Human immunodeficiency virus 1; experiment: Effect upon disintegration catalyzed by the deletion mutant; assay type: functional
CCRF-CEM [3] = experiment: (§1) Cytotoxicity (TC90) was measured by MTT transformation assay; assay type: functional, Homo sapiens
CCRF-CEM [4] = experiment: Cytotoxicity (TC50) was measured by MTT transformation assay; assay type: functional; conditions: Homo sapiens, read-out: TC50 (the source's name)
CCRF-CEM [5] = experiment: Antiviral activity was measured as IC90 by calculating amount of virus present in CEM cells by beta-galactosidase assay.; assay type: functional; conditions: Homo sapiens
Outline: (§2)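 HIV-1 PLN4-3 (cell-free virus from CEM transfection) infection of CEM cells (RPMI-1640, 10% FCS), triplicate wells. Virus removed at 2 h, compounds in DMSO added in fresh medium at increasing concentrations. Supernatants taken at 72 h and used to infect HeLaCD4+-β-gal (P4) cells for 24 h. Lysate incubated with CPRG for 1 h, read at 570 nm. Average of three experiments.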

[6] = biological target: T1, Human immunodeficiency virus type 1 integrase (Human immunodeficiency virus 1, UniProt Q7ZJM1); experiment: In vitro anti-HIV integrase activity against integration (strand transfer) of target plasmid.
[7] = biological target: T1, Human immunodeficiency virus type 1 integrase; experiment: HIV integrase inhibitory potency was evaluated as IC50 on 3' processing of target DNA.
CCRF-CEM [8] = experiment: Antiviral activity was measured as IC50 by calculating amount of virus present in CEM cells by beta-galactosidase assay.; assay type: functional, cell-based; conditions: Homo sapiens; outline: as §2
CCRF-CEM [9] = experiment: Antiviral activity was measured as IC25 by calculating amount of virus present in CEM cells by beta-galactosidase assay.; assay type: functional; conditions: Homo sapiens; outline: as §2
CCRF-CEM [10] = experiment: Toxicity was measured by MTT assay after 120 hours at 100 uM; assay type: functional, Homo sapiens
Outline: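 Infected CEM cells exposed to compounds at 100 μM; viability assessed 120 h after infection by MTT transformation assay (formazan solubilized in SDS/HCl, absorbance at 570 nm).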

[11] = biological target: T1, Human immunodeficiency virus type 1 integrase; experiment: In vitro anti-HIV integrase activity against 3' processing of target plasmid.
Outline: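 Buffer: 20 mM Tris pH 7.2, 30 mM NaCl, 10% glycerol, 10 mM DTT, 0.01% NP40 and 10 mM MnCl2. Compounds were tested over a concentration range, and IC50 was taken for inhibition of 3'-processing.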

CCRF-CEM [12] = experiment: as §1; assay type: functional; conditions: Homo sapiens
CCRF-CEM [13] = experiment: Antiviral activity was measured as IC90 by calculating amount of virus present in CEM cells by P24 ELISA test; assay type: functional; conditions: Homo sapiens
Outline: (§3)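 Same CEM/HIV-1 PLN4-3 infection scheme: virus washed off after 2 h, compound in DMSO added in fresh medium, supernatants harvested 72 h post-infection. Viral load measured as virion-associated p24 antigen by ELISA in the culture supernatants.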

CCRF-CEM [14] = experiment: Antiviral activity was measured as IC50 by calculating amount of virus present in CEM cells by P24 ELISA test; assay type: functional, cell-based; conditions: Homo sapiens; outline: as §3
CCRF-CEM [15] = experiment: Antiviral activity was measured as IC90 by calculating amount of virus present in CEM cells by P4 infection; assay type: functional; conditions: Homo sapiens; outline: as §2
CCRF-CEM [16] = experiment: Antiviral activity was measured as IC50 by calculating amount of virus present in CEM cells by P4 infection; assay type: functional, cell-based; conditions: Homo sapiens; outline: as §2

T1 sequence (Q7ZJM1 whole entry): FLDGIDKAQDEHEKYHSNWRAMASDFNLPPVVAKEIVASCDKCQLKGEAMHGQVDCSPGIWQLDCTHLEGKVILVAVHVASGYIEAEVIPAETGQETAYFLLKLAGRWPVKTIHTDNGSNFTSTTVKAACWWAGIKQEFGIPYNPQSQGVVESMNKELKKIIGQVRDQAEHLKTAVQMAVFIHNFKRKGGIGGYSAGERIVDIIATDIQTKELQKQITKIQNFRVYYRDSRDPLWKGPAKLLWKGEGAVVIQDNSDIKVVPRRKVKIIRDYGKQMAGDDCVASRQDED

Structure (SMILES): O=C(O)c1cc(/C=C/c2ccc3ccc(C(=O)O)c(O)c3n2)ccc1O
Toxicity (CCRF-CEM [1]): 0%
IC50 ([2]; Human immunodeficiency virus 1): 0.6 µM
TC90 (CCRF-CEM [3]): >100 µM
CC50 (CCRF-CEM [4]): > 100 µM
IC90 (CCRF-CEM [5]): > 100 µM
IC50 [6]: 0.6 µM
IC50 [7]: 2.7 µM
IC50 (CCRF-CEM [8]): 62 µM
IC25 (CCRF-CEM [9]): 20.9 µM
Toxicity (CCRF-CEM [10]): 0%

Structure (SMILES): O=C(O)c1ccc2ccc(/C=C/c3cc(O)c(O)c(O)c3)nc2c1O [listing 1 of 2 here]
IC50 [7]: 0.26 µM

Structure (SMILES): Oc1ccc(/C=C/c2ccc3cccc(O)c3n2)cc1O
Toxicity (CCRF-CEM [1]): 99%
IC50 ([2]; Human immunodeficiency virus 1): 2.5 µM
TC90 (CCRF-CEM [3]): 71 µM
CC50 (CCRF-CEM [4]): 8.1 µM
IC50 [6]: 2.4 µM
IC50 [7]: 7.4 µM
IC50 (CCRF-CEM [8]): 3.6 µM
IC25 (CCRF-CEM [9]): 1.2 µM

Structure (SMILES): O=C(O)c1ccc2ccc(/C=C/c3cc(O)c(O)c(O)c3)nc2c1O [listing 2 of 2 here]
Toxicity (CCRF-CEM [1]): 100%
IC50 ([2]; Human immunodeficiency virus 1): 0.24 µM
TC90 (CCRF-CEM [3]): 93.3 µM
CC50 (CCRF-CEM [4]): 10.7 µM
IC90 (CCRF-CEM [5]): 10.7 µM
IC50 [6]: 0.4 µM
IC50 [7]: 0.3 µM
IC50 (CCRF-CEM [8]): 1.2 µM
IC25 (CCRF-CEM [9]): 0.4 µM

Structure (SMILES): N#Cc1ccc2ccc(/C=C/c3ccc(O)c(O)c3)nc2c1O
IC50 ([2]; Human immunodeficiency virus 1): 3.6 µM
TC90 (CCRF-CEM [3]): 56.3 µM
CC50 (CCRF-CEM [4]): 6.2 µM
IC50 [7]: 3 µM

Structure (SMILES): O=C(O)c1ccc2ccc(/C=C/c3ccc(O)cc3O)nc2c1O
Toxicity (CCRF-CEM [1]): 0%
IC50 ([2]; Human immunodeficiency virus 1): 2.5 µM
TC90 (CCRF-CEM [3]): >100 µM
CC50 (CCRF-CEM [4]): > 100 µM
IC90 (CCRF-CEM [5]): > 100 µM
IC50 [6]: 2.8 µM
IC50 [7]: 3.7 µM
IC50 (CCRF-CEM [8]): 79.8 µM
IC25 (CCRF-CEM [9]): 26.3 µM
Toxicity (CCRF-CEM [10]): <10%

Structure (SMILES): O=C([O-])c1ccc2ccc(/C=C/c3ccc(O)c(O)c3)nc2c1O.[Na+]
Toxicity (CCRF-CEM [1]): 0%
IC90 (CCRF-CEM [13]): > 100 µM
IC50 ([2]; Human immunodeficiency virus 1): 0.7 µM
TC90 (CCRF-CEM [3]): >100 µM
CC50 (CCRF-CEM [4]): > 100 µM
IC50 [7]: 0.8 µM
IC50 (CCRF-CEM [14]): 20 µM

Structure (SMILES): O=C(O)c1ccc2ccc(/C=C/c3ccc(O)c(O)c3)nc2c1O
Toxicity (CCRF-CEM [1]): 0%
IC90 (CCRF-CEM [15]): 12.3 µM
IC50 [2]: 0.9 µM
TC90 (CCRF-CEM [3]): >100 µM
IC50 (CCRF-CEM [16]): 1.3 µM
IC50 [6]: 1 µM
IC50 [7]: 2.4 µM
IC25 (CCRF-CEM [9]): 0.46 µM
Toxicity (CCRF-CEM [10]): <10%

Structure (SMILES): Cc1ccc2ccc(C(=O)O)c(O)c2n1
Toxicity (CCRF-CEM [1]): 0%
TC90 (CCRF-CEM [3]): >100 µM
CC50 (CCRF-CEM [4]): > 100 µM
IC90 (CCRF-CEM [5]): > 100 µM
IC50 [6]: 114 µM
IC50 [7]: > 100 µM
IC50 (CCRF-CEM [8]): > 100 µM
IC25 (CCRF-CEM [9]): > 100 µM

Continued, in another order:

IC50 [6]: > 100 µM
IC50 [11]: > 100 µM
Structure (SMILES): Cc1ccc2cccc(O)c2n1 [8-HYDROXY QUINALDINE]

IC50 [6]: 3.4 µM
IC50 [7]: 2.2 µM
Structure (SMILES): Oc1ccc(/C=C/c2ccc3ccc(/C=C/c4ccc(O)c(O)c4)c(O)c3n2)cc1O

IC50 [7]: > 100 µM
Structure (SMILES): Oc1ccc(/C=C/c2ccc3ccccc3n2)cc1O
CC50 (CCRF-CEM [4]): 12.3 µM
TC90 (CCRF-CEM [12]): 100 µM

IC50 [6]: > 100 µM
IC50 [7]: > 100 µM
Structure (SMILES): O=[N+]([O-])c1cccc2ccc(/C=C/c3ccc(O)c(O)c3)nc12

IC50 [6]: > 100 µM
IC50 [7]: > 100 µM
Structure (SMILES): COc1ccc(/C=C/C(=O)Oc2cccc3ccc(C)nc23)cc1OC

IC50 [6]: > 100 µM
IC50 [7]: > 100 µM
Structure (SMILES): Nc1cccc2ccc(/C=C/c3ccc(O)c(O)c3)nc12

IC50 [6]: > 100 µM
IC50 [7]: > 100 µM
Structure (SMILES): Cc1ccc2cccc(OC(=O)/C=C/c3ccc(O)c(O)c3)c2n1

IC50 [6]: > 100 µM
IC50 [7]: > 100 µM
Structure (SMILES): CC(=O)Oc1ccc(/C=C/c2ccc3cccc(OC(C)=O)c3n2)cc1OC(C)=O

IC50 [6]: > 100 µM
IC50 [7]: > 100 µM
Structure (SMILES): Oc1cccc2ccc(/C=C/c3ccccc3)nc12
CC50 (CCRF-CEM [4]): 50.1 µM
TC90 (CCRF-CEM [12]): > 100 µM

IC50 [6]: > 100 µM
IC50 [7]: > 100 µM
Structure (SMILES): CC(=O)Oc1cccc2ccc(/C=C/c3ccccc3)nc12

IC50 [7]: > 100 µM
Structure (SMILES): Oc1cccc2ccc(/C=C/c3ccc4cccc(O)c4n3)nc12

Source: ChEMBL document CHEMBL1131039, “Styrylquinoline derivatives: a new class of potent HIV-1 integrase inhibitors that block HIV-1 replication in CEM cells” (J Med Chem, 1998)
